# Screening results deposited in PubChem BioAssay by several laboratories.
# Sampled rows, rich in hits. Any-hit rate of the full collection: about 2.2%.
# PPC-1+TRAIL kill: compounds killing PPC-1 cancer cells with TRAIL present, primary screen, TRAIL potentiator project, ATPLite luminescence, uHTS. PPC-1 cells + TRAIL, ATPLite viability luminescence. cell killing (% activity), % at 4 µM or 5 µM. hit rate 0.41% among 220,000. AID 1443, 2008;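 active means cell killing above 50% in the first pass at 4 µM, then a duplicate retest at 5 µM averaging 50% or more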;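 further: plate controls were cells with TRAIL plus DMSO for no effect and medium-only wells lacking cells for full effect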
# FLuc inhib CS: firefly luciferase enzyme inhibitors, primary screen, artefact control for luciferase-based inhibitor screens, biochemical, luminescence, ATPLite | Luciferin 4-monooxygenase (Photinus pyralis), P08659 | 10 min | inhibition, % at 10 µM | hit rate 1.5% among 200,000 | AID 1006, 2008;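 active means inhibition above about 50% when tested at 10 µM, limit read from the data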
# Target sequence (P08659 whole entry, looked up): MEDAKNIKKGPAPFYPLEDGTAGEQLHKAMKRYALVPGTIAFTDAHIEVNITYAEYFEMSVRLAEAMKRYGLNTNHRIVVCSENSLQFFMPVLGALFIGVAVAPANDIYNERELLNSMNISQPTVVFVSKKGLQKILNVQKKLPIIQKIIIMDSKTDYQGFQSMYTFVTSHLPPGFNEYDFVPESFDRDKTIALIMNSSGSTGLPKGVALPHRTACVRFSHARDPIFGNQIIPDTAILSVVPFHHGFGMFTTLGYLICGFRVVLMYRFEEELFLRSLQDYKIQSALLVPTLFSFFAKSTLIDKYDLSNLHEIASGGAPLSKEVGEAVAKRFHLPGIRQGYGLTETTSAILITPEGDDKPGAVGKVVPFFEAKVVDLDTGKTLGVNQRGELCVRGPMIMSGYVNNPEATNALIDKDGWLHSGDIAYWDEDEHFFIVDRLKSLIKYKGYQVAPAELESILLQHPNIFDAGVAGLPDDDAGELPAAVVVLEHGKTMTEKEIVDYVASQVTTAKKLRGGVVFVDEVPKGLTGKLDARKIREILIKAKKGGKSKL
# HSP90 inh: HSP90 inhibitors, primary screen, cell lysate, luminescence. Heat shock protein HSP 90 (rabbit reticulocyte lysate; luciferase refolding). Rabbit reticulocyte lysate, luciferase refolding luminescence, 3 h. inhibition, % at 5.6 µM. hit rate 0.91% among 290,000;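 active means inhibition above the screen-wide mean plus 3 SD, computed separately per campaign, cut at about 16% in these data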;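 further: 0% = DMSO wells and 100% = 60 µM geldanamycin wells; inhibitors lower the luminescence because luciferase stays unfolded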
# TRAIL sens C8: viability loss with TRAIL in NB7+C8 cells, primary screen, TRAIL sensitizer project, cell-based, ATPlite luminescence; inhibition (viability loss, TRAIL sensitization), % at 10 µM; AID 624354, 2012; hit rate 1% among 360,000;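 active means compounds causing at least 50% loss of cell viability in the single-dose screen, relative to plate controls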
# STAT3 inh: IL-6 driven STAT3 reporter inhibitors, primary screen, U3A cells, luciferase, luminescence, MLSCN library | IL-6 STAT3-luciferase reporter; host cell line lacks STAT1 | inhibition, % at 5.5 µM | hit rate 0.89% among 190,000 | AID 862, 2007;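 active means inhibition above the mean inhibition across all screened compounds plus 3 SD, cut at about 44% in these data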;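 further: 0% = DMSO only wells and 100% = 100 µM nifuroxazide control wells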
# FLuc act counter: FLuc activators, initial screening, artefact control for FLuc-dependent activation tests, biochemical, ATPlite luminescence; ATPlite luciferase biochemical, 10 min; 0 = ATP-free wells, 1 = DMSO control; AID 1027, 2008; activation factor at 10 µM; Luciferin 4-monooxygenase (Photinus pyralis), P08659; 200,000 tested, under 10 active;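 active means luciferase activation factor, scaled between plate controls, of at least 2 with compound at 10 µM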
#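 Material: luciferase plus luciferin reagent, cell-free. Medium: PBS buffer for ATP. Also added: ATP substrate, dispensed from a 10.24 µM working solution in PBS. Doses: test compounds dosed from 2 mM stocks in 100% DMSO. Incubation: 10 min post-reagent at room temperature. Technique: light output (luminescence). Read-out basis: luminescence gain marking luciferase activators.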
# HSP90 confirm: HSP90 inhibitors, confirmation, cell lysate, luminescence. inhibition, % at 5.9 µM. hit rate 64% among 2,300. shares compounds with HSP90 inh. rabbit reticulocyte lysate, luciferase refolding luminescence, 3 h; in the data active means inhibition above about 18%;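 further: 0% = vehicle wells and 100% = reference inhibitor wells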
# FLuc counter: firefly luciferase inhibitors, HSP90 counter-screen, confirmation, artefact control for HSP90 inhibitor project, biochemical, luminescence, triplicate. hit rate 48% among 2,300. purified native firefly luciferase. shares compounds with HSP90 inh. inhibition, % at 5.9 µM;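 active means inhibition above the mean inhibition of all tested sample wells plus 3 SD, cut at about 10% in these data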;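 further: 0% = DMSO with luciferase and 100% = wells lacking luciferase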
# Active calls of the source: *; / = no result given.
SMILES,PPC-1+TRAIL kill,FLuc inhib CS,HSP90 inh,TRAIL sens C8,STAT3 inh,FLuc act counter,HSP90 confirm,FLuc counter
CCOC(=O)CN/C=C(\C#N)c1ccccc1,4,1,5,-1,3,1,/,/
Oc1c(Br)cc(Br)cc1CNn1cnnc1,/,/,67*,10,/,/,-3,-5
COc1ccc(NC(=O)/C(Cl)=C(/Cl)S(=O)Cc2ccc(Cl)cc2)cn1 (stereo unspecified),21,-9,2,-27,26,1.1,/,/
O=C(NCCCN1CCCC1=O)c1cc(-c2cccnc2)nc2ccc(Cl)cc12,15,-4,28*,-10,1,1,-3,-4
O=c1c2c([nH]c3ccccc13)CCC2,/,/,20*,-25,/,/,-6,-7
O=C(CSc1nnc2ccc(-c3ccncc3)nn12)c1cccs1,16,-5,66*,-8,15,1.1,-6,-12
CNC(=S)N/N=C/c1ccc(-c2ccc(C(=O)O)cc2)o1,5,/,34*,-4,/,/,37*,-2
Cc1nnc(NC(=O)C2CC(=O)N(c3ccccc3)C2)s1 (stereo unspecified),/,/,-2,-2,/,/,/,/
C/C(NCCN1CCOCC1)=C(\C#N)C(N)=O,-8,-6,2,1,16,1.1,/,/
COc1ccc(C2=NN(c3ccccc3)C(=O)/C2=C\c2ccc(O)c(OC)c2)cc1,11,-1,25*,-5,-2,1,-10,-5
Clc1ccc(Br)c(-c2nc3ccccc3[nH]2)c1,/,/,/,-4,/,/,/,/
Cc1nc2ccc(NC(=O)c3ccc(Cl)s3)cc2s1,22,0,-1,13,7,1,/,/
O=C1C=C(Nc2ccccc2C(=O)O)c2ccccc2C1=O,3,/,2,4,/,/,/,/
CN(CC1CCCN(CCc2cccc(C(F)(F)F)c2)C1)C(=O)c1cc2ccccc2o1 (stereo unspecified),/,/,6,14,/,/,/,/
CC1CCc2nc(NC(=O)CSc3nc4ccccc4o3)sc2C1 (stereo unspecified),3,-1,46*,13,14,1,51*,49*
Oc1ccc(Br)cc1CNc1cccc2cccnc12,/,/,25*,-1,/,/,2,0
COc1ccc(-c2cc3nc(CCl)[nH]c(=O)c3s2)cc1,/,/,50*,91*,/,/,56*,59*
CCCCCc1ccc(-c2ccc(/C=C/C(N)=O)cc2)nc1,14,15,11,13,19,0.9,/,/
Cc1cc(/C=C(\C#N)C(=O)N2CCOCC2)c(C)n1C1CCCC1,28,/,37*,39,/,/,52*,48*
COc1ccc(C2/C=C\CN(C(=O)C3CCCC3)[C@H](Cc3ccccc3)C(=O)N2Cc2ccc(F)cc2)cc1 (stereo partly specified),1,/,/,12,/,/,/,/
O=C(CCn1nc(-c2ccc(Cl)cc2)ccc1=O)N1CCN(c2ccccc2)CC1,/,/,-1,-12,/,/,/,/
O=C(NCc1ccccn1)C1CC(c2ccc(F)cc2)=NO1 (stereo unspecified),10,-4,2,7,14,1,/,/
Cc1nnc(N/N=C/c2ccccc2O)n1N,-4,2,58*,-7,-7,1,-4,-18
COc1ccccc1Nc1nc(-c2sc(N)nc2C)cs1,/,/,31*,-23,/,/,2,-16
C=CCOc1ccc(C2NC(=S)NC3=C2CCc2ccccc23)cc1 (stereo unspecified),13,/,20*,-20,/,/,42*,52*
SMILES,PPC-1+TRAIL kill,FLuc inhib CS,HSP90 inh,TRAIL sens C8,STAT3 inh,FLuc act counter,HSP90 confirm,FLuc counter
Cc1ccc(C)c2c3c([nH]c12)-c1nonc1CC3,4,-5,-6,-5,23,1,/,/
CCOC(=O)c1[nH]cc(-c2ccccc2)c1N1CCOCC1,22,-3,18*,-4,-8,1,0,-2
COc1ccc(C(=O)Nc2cccnc2)cc1,26,5,1,4,8,0.9,/,/
COC(=O)CC1C(=O)NC(C)=C1C(=O)OC (stereo unspecified),8,/,37*,/,/,/,3,1
N#CCC(=O)N/N=C\c1cc(Br)ccc1OC/C=C/c1ccccc1,/,/,0,36,/,/,/,/
COC(=O)c1cccc(NC(=O)CCc2c(C)noc2C)c1,/,/,/,6,/,/,/,/
Cc1ccc(N=Nc2cc(C)ccc2O)c(C)c1,/,/,0,-12,/,/,/,/
COCCN(Cc1cc2cc3c(cc2nc1Cl)OCO3)C(C)=O,/,1,2,-4,-9,1,/,/
O=C(c1cccn2c(=O)c3cc(Br)ccc3nc12)N1CCN(c2ccccn2)CC1,8,-5,-2,-11,-3,1.1,/,/
O=C(O)c1ccc(Nc2nc3c(s2)CCCC3)cc1,16,20,67*,30,80*,0.8,91*,80*
CN(C)c1ccc(CNCCC(Cc2ccccc2)c2ccco2)cc1 (stereo unspecified),21,/,19*,1,/,/,5,-2
CC1C[N+](=C2C=C(N3CCOCC3)CC(C)(C)C2)CC(C)O1 (stereo unspecified),3,/,0,1,/,/,/,/
O=C(COc1ccc(Cl)cc1Cl)NC(=O)N1CCCCC1,18,33,28*,-10,5,0.7,37*,31*
CCCc1nnc(NC(=O)CCC(=O)N2CCN(S(=O)(=O)c3ccc(C)cc3)CC2)s1,7,/,4,7,/,/,/,/
C[C@H](CO)N1C[C@H](C)[C@@H](CN(C)S(=O)(=O)c2ccc(F)cc2)Oc2ccc(NC(=O)NC3CCCCC3)cc2C1=O,/,/,/,-16,/,/,/,/
